Like-named read-outs stand apart in the source and are kept apart here. One block for each molecule: values may come before it.
What was measured:
[1] = with strong CYP3A inhibitor clarithromycin; cited from earlier work
[2] = cited from earlier work
BTK = conditions: cited from earlier work
CYP2C8 = molecular target: T1, CYP2C8 (Homo sapiens, UniProt P10632); assay: In vitro competitive and time-dependent inhibition of CYP2C8; assay type: in vitro ADME
T1 sequence (P10632 1-490): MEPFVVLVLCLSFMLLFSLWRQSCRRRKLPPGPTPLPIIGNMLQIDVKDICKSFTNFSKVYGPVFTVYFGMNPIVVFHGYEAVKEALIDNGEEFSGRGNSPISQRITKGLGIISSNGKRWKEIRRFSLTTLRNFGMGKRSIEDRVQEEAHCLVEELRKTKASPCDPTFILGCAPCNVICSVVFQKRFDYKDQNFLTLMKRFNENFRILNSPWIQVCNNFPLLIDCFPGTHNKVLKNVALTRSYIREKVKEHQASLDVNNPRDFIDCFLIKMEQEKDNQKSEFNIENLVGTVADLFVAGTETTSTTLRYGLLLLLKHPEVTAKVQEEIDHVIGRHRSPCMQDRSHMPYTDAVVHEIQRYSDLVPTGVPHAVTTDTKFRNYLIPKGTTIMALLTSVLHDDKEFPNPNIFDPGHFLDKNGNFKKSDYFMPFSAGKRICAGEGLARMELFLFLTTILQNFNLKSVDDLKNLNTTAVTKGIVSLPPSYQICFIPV

[3] = cited from earlier work; remark: listed apart in the source
CYP3A4 [4] = assay: Clearance of ACP-5862 in human liver microsomes; assay type: in vitro ADME; conditions: assigned to CYP3A4
CYP2C19 = CYP2C19 (Homo sapiens, UniProt P33261); assay: In vitro competitive inhibition of CYP2C19; assay type: in vitro ADME; conditions: read-out: CYP2C19 Ki; reversible inhibition
CYP2C9 = CYP2C9 (Homo sapiens, UniProt P11712); assay: In vitro competitive inhibition of CYP2C9; assay type: in vitro ADME
[5] = Physicochemical properties; conditions: Experimental data
[6] = Unbound fraction in plasma; assay type: in vitro ADME
[7] = Blood-to-plasma partition ratio; assay type: in vitro ADME
[8] = system: patients with relapsed/refractory mantle cell lymphoma; conditions: median follow-up 15.2 months; cited from earlier work
[9] = PBPK model input parameters predicted, optimized or estimated in Simcyp; parameters: species or system human
P-gp [10] = molecular target: T2, P-gp (Homo sapiens, UniProt P08183); assay: In vitro P-gp inhibition; assay type: in vitro ADME
[11] = clinical DDI study with rifampicin; cited from earlier work
CYP3A4 [12] = molecular target: CYP3A4 (Homo sapiens, UniProt P08684); assay: biochemical; assay type: in vitro ADME
[13] = system: patients with relapsed CLL; conditions: median follow-up 14.3 months; cited from earlier work
CYP3A4 [14] = assay type: in vitro ADME; conditions: any concentration evaluated
CYP2B6 = assay: In vitro CYP induction, CYP2B6 marker substrate; assay type: in vitro ADME; conditions: any concentration evaluated
P-gp [15] = molecular target: T2, P-gp; assay: Efflux in MDCKII-MDR1 cells; assay type: in vitro ADME; conditions: dog, MDCK-MDR1
human hepatocytes = assay: Metabolite profiling of 14C-acalabrutinib in human hepatocytes; assay type: in vitro ADME; conditions: 20 μM 14C-acalabrutinib
Procedure, shortened: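 14C-labelled test compound at 20 μM was incubated with human hepatocytes from two male donors for qualitative metabolite profiling. Metabolism was apportioned between glutathione and CYP-mediated pathways, and the CYP3A share of CYP metabolite formation was estimated.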

[16] = Clinical pharmacokinetics of acalabrutinib and ACP-5862; assay type: in vivo, human; conditions: ACE-HV-001, oral
Procedure, shortened: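 Healthy subjects in a phase I dose-escalation study (ACE-HV-001) received single oral acalabrutinib doses of 25, 50, 75 or 100 mg (cohorts 3–6). In vivo total clearance was taken from this study's plasma concentration–time data.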

CYP1A2 = assay: In vitro CYP induction, CYP1A2 marker substrate; assay type: in vitro ADME; conditions: any concentration evaluated

Sequence of CYP3A4 (Homo sapiens, UniProt P08684) (P08684 whole entry): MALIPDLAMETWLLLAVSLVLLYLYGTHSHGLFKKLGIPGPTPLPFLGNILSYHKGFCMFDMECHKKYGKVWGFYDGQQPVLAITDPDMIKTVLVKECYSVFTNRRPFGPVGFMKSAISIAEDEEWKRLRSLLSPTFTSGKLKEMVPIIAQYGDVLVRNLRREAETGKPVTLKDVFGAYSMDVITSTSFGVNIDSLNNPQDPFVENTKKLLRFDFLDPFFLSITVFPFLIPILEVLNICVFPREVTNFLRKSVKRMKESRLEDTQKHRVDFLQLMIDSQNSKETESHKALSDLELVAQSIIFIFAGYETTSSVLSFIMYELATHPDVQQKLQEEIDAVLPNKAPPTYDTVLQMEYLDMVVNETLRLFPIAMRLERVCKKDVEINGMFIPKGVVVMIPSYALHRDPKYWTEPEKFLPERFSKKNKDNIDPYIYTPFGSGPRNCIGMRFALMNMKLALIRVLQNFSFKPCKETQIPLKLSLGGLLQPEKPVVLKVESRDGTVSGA
Sequence of CYP2C9 (P11712 whole entry): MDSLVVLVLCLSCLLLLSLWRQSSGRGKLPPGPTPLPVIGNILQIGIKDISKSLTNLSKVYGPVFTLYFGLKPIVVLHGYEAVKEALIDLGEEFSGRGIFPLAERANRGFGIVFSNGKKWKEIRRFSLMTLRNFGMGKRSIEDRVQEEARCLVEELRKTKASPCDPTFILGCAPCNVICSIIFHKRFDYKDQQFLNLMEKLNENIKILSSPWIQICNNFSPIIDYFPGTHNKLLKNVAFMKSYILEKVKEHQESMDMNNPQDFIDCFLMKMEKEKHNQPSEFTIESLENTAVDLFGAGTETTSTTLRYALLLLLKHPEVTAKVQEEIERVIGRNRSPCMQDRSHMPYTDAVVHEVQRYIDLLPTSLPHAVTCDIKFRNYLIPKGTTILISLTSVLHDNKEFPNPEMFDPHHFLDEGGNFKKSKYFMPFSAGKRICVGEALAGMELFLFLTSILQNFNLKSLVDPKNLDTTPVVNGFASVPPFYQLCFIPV
T2 sequence (P08183 whole entry): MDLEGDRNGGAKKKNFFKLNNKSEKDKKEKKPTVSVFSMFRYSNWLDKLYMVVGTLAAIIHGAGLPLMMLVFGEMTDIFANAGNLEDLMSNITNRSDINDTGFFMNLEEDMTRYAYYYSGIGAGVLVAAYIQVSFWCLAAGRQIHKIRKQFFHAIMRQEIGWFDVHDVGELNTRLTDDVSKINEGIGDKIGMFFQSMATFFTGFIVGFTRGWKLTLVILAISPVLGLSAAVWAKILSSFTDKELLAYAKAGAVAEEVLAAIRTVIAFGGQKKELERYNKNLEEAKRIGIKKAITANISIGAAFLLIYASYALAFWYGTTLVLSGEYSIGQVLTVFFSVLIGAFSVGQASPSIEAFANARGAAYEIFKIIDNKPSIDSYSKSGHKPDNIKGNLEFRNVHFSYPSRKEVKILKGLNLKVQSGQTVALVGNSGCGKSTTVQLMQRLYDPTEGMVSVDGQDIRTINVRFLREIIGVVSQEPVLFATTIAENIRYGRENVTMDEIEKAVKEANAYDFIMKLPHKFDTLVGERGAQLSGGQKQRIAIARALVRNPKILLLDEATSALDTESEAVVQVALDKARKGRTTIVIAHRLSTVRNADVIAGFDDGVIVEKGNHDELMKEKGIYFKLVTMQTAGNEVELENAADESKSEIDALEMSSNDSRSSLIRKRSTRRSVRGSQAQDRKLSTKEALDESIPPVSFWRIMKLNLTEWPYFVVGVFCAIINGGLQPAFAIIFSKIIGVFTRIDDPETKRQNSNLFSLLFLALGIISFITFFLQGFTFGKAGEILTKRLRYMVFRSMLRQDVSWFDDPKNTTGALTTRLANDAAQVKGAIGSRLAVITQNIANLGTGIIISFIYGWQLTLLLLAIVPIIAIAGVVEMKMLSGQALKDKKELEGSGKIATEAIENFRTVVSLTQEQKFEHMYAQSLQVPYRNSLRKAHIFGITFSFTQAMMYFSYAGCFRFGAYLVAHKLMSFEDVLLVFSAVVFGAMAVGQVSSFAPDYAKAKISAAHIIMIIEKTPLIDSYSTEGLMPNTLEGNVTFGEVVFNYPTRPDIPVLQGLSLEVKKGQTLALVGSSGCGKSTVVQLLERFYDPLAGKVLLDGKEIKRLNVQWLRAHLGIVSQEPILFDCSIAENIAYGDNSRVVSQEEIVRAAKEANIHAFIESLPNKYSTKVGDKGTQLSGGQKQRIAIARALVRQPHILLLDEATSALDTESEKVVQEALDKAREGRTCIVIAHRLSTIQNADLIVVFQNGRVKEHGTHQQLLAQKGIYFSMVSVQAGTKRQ
Sequence of CYP2C19 (P33261 whole entry): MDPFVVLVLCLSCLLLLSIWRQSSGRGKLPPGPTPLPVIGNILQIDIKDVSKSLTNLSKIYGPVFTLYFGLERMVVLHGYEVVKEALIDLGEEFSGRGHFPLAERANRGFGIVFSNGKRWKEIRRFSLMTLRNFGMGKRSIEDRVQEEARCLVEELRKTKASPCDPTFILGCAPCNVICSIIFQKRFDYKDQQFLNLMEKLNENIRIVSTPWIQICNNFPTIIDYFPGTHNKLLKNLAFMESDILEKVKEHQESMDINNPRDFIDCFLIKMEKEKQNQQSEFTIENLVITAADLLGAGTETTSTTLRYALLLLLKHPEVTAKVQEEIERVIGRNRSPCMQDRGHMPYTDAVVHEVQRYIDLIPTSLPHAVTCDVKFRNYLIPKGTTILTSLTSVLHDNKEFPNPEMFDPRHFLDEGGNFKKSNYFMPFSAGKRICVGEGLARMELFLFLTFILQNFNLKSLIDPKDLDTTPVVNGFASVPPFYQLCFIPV

SMILES: CCN1CCN(Cc2ccc(Nc3ncc(F)c(-c4cc(F)c5nc(C)n(C(C)C)c5c4)n3)nc2)CC1 [abemaciclib]
- increase in exposure [1]: 3.4 fold

- Ki (CYP2C8; read-out: CYP2C8 KI, time-dependent inhibition): 4 µM
- CYP2C8 kinact (CYP2C8; time-dependent inhibition): 0.72 h⁻¹
- Clint in vitro HLM, CYP3A4 (CYP3A4 [4]): 23.6 µL/min/mg
- Ki (CYP2C19): 8.5 µM
- Ki (CYP2C9; read-out: CYP2C9 Ki, reversible inhibition): 3.35 µM
- Compound type [5]: Diprotic base
- logP [5]: 2.72
- pKa (first value) [5]: 3.41
- pKa (second value) [5]: 4.49
- fu,plasma (unbound fraction in plasma) ([6]; Experimental data): 0.013
- B/P ratio (blood-to-plasma ratio) ([7]; Experimental data): 0.65
SMILES: CC#CC(=O)NCCCC(=O)c1nc(-c2ccc(C(=O)Nc3ccccn3)cc2)c2c(N)nccn12 [ACP‐5862]
- ACP-5862-related metabolites, share of total dose ([2]; human mass balance study): 10%
- potency for BTK inactivation relative to parent acalabrutinib (BTK): ~ 50%
- CLR (renal clearance) ([3]; ACP-5862, reported in ACE-HV-009): 0.3 L/h
- half-life ([3]; ACP-5862 after single oral dose of 100 mg acalabrutinib): 6.9 h

- CYP3A4 CLint ([9]; Retrograde model, total CYP3A4 clearance): 9.63 µL/min/pmol
- microsomal CLint ([9]; human, liver microsomes): 290 µL/min/mg
- CYP3A4 CLint ([9]; the rest to other metabolites): 8.14 µL/min/pmol
- P-gp inhibition (P-gp [10]): not a P‐gp inhibitor
- Ki (CYP3A4 [12]; CYP3A4 Ki, reversible inhibition): 23.9 µM
- kinact (CYP3A4 [12]; human): 0.000308 s⁻¹
- Ki (CYP2C8): 20.6 µM
- induction of metabolism of CYP3A4 marker substrate (CYP3A4 [14]): did not cause significant induction
- induction of metabolism of CYP2B6 marker substrate (CYP2B6): did not cause significant induction
- efflux ratio at 1 μM (P-gp [15]): 42
- share of CYP3A in the formation of CYP metabolites (human hepatocytes): ~ 90%
- relative contribution of CYP-mediated metabolic pathway (human hepatocytes; two male donors): 79%
- relative contribution of glutathione metabolic pathway (human hepatocytes; two male donors): 21%
- in vivo total clearance [16]: 169 L/h
- induction of metabolism of CYP1A2 marker substrate (CYP1A2): did not cause significant induction
- Ki (CYP2C9): 11.3 µM
- Compound type [5]: Diprotic base
- pKa ([5]; pKa (first value)): 3.54
- fraction unbound ([6]; plasma): 0.026
- blood plasma ratio ([7]; blood): 0.787
SMILES: CC#CC(=O)N1CCC[C@H]1c1nc(-c2ccc(C(=O)Nc3ccccn3)cc2)c2c(N)nccn12 [Acalabrutinib]
- investigator-assessed overall response rate [8]: 81%
- unchanged acalabrutinib, share of excreted dose ([2]; human mass-balance study): 1.2%
- acalabrutinib AUC with rifampicin, reduced to % of control [11]: ~ 20%
- CLR (renal clearance) ([3]; clinical study ACE-HV-009): 1.33 L/h
- absolute oral bioavailability ([3]; healthy subjects): 25%
- oral half-life ([3]; healthy subjects): about 1.57 hours
- accumulation after multiple doses ([3]; patients): no accumulation
- overall response rate [13]: 95%

From article PMC6656940 (CPT: Pharmacometrics & Systems Pharmacology, 2019)
